ChEMBL document CHEMBL2021810, “Synthesis, anticancer activities, and cellular uptake studies of lipophilic derivatives of doxorubicin succinate” (J Med Chem, 2012)
Activity calls are given as the source filed them. The rule behind the calls is not given here.

Legend:
CCRF-CEM [1] = assay: Inhibition of cell proliferation of human CCRF-CEM cells at 1 uM after 96 to 120 hrs by CellTiter assay; type: functional
HT-29 [2] = assay: Inhibition of cell proliferation of human HT-29 cells at 1 uM after 96 to 120 hrs by CellTiter assay; type: functional
MDA-MB-468 [3] = assay: Inhibition of cell proliferation of human MDA-MB-468 cells at 1 uM after 96 to 120 hrs by CellTiter assay; type: functional
MDA-MB-361 [4] = assay: Inhibition of cell proliferation of human MDA-MB-361 cells at 1 uM after 96 to 120 hrs by CellTiter assay; type: functional
SK-OV-3 [5] = assay: Inhibition of cell proliferation of human SKOV3 cells at 1 uM after 96 to 120 hrs by CellTiter assay; type: functional
CCRF-CEM [6] = assay: Inhibition of cell proliferation of human CCRF-CEM cells at 1 uM by CellTiter assay; type: functional, cell-based; settings: TDE = time-dependent effect
HT-29 [7] = assay: Inhibition of cell proliferation of human HT-29 cells at 1 uM by CellTiter assay; type: functional, cell-based; settings: TDE = time-dependent effect
MDA-MB-468 [8] = assay: Inhibition of cell proliferation of human MDA-MB-468 cells at 1 uM by CellTiter assay; type: functional, cell-based; settings: TDE = time-dependent effect
MDA-MB-361 [9] = assay: Inhibition of cell proliferation of human MDA-MB-361 cells at 1 uM by CellTiter assay; type: functional, cell-based; settings: TDE = time-dependent effect
SK-OV-3 [10] = assay: Inhibition of cell proliferation of human SKOV3 cells at 1 uM by CellTiter assay; type: functional, cell-based; settings: TDE = time-dependent effect
CCRF-CEM [11] = assay: Growth inhibition of human CCRF-CEM cells at 1 uM after 96 hrs by CellTiter assay; type: functional, cell-based
HT-29 [12] = assay: Growth inhibition of human HT-29 cells at 1 uM after 96 hrs by CellTiter assay; type: functional, cell-based
MDA-MB-468 [13] = assay: Growth inhibition of human MDA-MB-468 cells at 1 uM after 96 hrs by CellTiter assay; type: functional, cell-based
MDA-MB-361 [14] = assay: Growth inhibition of human MDA-MB-361 cells at 1 uM after 96 hrs by CellTiter assay; type: functional, cell-based
SK-OV-3 [15] = assay: Growth inhibition of human SKOV3 cells at 1 uM after 96 hrs by CellTiter assay; type: functional, cell-based
CCRF-CEM [16] = assay: Inhibition of cell proliferation of human CCRF-CEM cells after 96 hrs by CellTiter assay; type: functional, cell-based
MDA-MB-468 [17] = assay: Inhibition of cell proliferation of human MDA-MB-468 cells at 1 uM after 120 hrs by CellTiter assay; type: functional; settings: MDA-MB-468, 120 h
SK-OV-3 [18] = assay: Cellular uptake in doxorubicin-resistant human SKOV3 cells at 5 uM after 30 mins by FACS analysis relative to doxorubicin; type: ADME, cell-based; settings: sk-ov-3, 0.5 h
In short: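 SK-OV-3 cells plated overnight in EMEM (2 × 10^5 cells/well); compound 5 μM added in opti-MEM, 30 min at 37 °C; cells trypsinized, PBS-washed, analysed by flow cytometry on FL2 channel; mean fluorescence of 10000 cells; triplicate.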

[19] = Drug uptake in doxorubicin-resistant human SKOV3 cell cytoplasm at 5 uM after 1 hr by confocal microscopic analysis; type: ADME, cell-based; settings: sk-ov-3, 1 h
In short: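 Coverslip-grown SK-OV-3 cells (seeded overnight, EMEM) treated with 5 μM compound in opti-MEM for 1 h at 37 °C, PBS-washed three times, mounted and imaged by laser scanning confocal microscopy using rhodamine and phase contrast channels for Dox fluorescence.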

[20] = Cellular uptake in doxorubicin-resistant human SKOV3 cells at 5 uM incubated for 1 hr followed by incubation with fresh media for 24 hrs measured by confocal microscopic analysis; type: ADME, cell-based, Cytoplasm; settings: sk-ov-3, 1 h
In short: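 SK-OV-3 cells seeded overnight on coverslips in EMEM, exposed to 5 μM compound in opti-MEM for 1 h at 37 °C, washed, then kept in fresh serum-containing medium 24 h; PBS-washed and imaged by laser scanning confocal microscopy, rhodamine and phase contrast channels.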

SK-OV-3 [21] = assay: Cytotoxicity against human SKOV3 cells at 10 uM incubated for 1 hr followed by incubation in compound-free medium for 72 hrs by MTT assay; type: functional
In short: (§1)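 SK-OV-3 cells plated overnight at 5000 cells/well; exposed to compound (up to 10 μM), then medium replaced with drug-free medium for 72 h; MTT added 2 h, formazan read at 490 nm; % cytotoxicity = (OD untreated − OD treated)/OD untreated × 100.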

SK-OV-3 [22] = assay: Cytotoxicity against human SKOV3 cells at 5 to 10 uM by MTT assay relative to doxorubicin; type: functional; in short: as §1
[23] = target: DNA topoisomerase 2-alpha (Homo sapiens) (UniProt P11388); assay: Inhibition of topoisomerase 2-mediated KDNA decatenation at 15 to 20 uM after 30 mins by gel electrophoretic analysis
Sequence of DNA topoisomerase 2-alpha (Homo sapiens) (P11388 whole entry): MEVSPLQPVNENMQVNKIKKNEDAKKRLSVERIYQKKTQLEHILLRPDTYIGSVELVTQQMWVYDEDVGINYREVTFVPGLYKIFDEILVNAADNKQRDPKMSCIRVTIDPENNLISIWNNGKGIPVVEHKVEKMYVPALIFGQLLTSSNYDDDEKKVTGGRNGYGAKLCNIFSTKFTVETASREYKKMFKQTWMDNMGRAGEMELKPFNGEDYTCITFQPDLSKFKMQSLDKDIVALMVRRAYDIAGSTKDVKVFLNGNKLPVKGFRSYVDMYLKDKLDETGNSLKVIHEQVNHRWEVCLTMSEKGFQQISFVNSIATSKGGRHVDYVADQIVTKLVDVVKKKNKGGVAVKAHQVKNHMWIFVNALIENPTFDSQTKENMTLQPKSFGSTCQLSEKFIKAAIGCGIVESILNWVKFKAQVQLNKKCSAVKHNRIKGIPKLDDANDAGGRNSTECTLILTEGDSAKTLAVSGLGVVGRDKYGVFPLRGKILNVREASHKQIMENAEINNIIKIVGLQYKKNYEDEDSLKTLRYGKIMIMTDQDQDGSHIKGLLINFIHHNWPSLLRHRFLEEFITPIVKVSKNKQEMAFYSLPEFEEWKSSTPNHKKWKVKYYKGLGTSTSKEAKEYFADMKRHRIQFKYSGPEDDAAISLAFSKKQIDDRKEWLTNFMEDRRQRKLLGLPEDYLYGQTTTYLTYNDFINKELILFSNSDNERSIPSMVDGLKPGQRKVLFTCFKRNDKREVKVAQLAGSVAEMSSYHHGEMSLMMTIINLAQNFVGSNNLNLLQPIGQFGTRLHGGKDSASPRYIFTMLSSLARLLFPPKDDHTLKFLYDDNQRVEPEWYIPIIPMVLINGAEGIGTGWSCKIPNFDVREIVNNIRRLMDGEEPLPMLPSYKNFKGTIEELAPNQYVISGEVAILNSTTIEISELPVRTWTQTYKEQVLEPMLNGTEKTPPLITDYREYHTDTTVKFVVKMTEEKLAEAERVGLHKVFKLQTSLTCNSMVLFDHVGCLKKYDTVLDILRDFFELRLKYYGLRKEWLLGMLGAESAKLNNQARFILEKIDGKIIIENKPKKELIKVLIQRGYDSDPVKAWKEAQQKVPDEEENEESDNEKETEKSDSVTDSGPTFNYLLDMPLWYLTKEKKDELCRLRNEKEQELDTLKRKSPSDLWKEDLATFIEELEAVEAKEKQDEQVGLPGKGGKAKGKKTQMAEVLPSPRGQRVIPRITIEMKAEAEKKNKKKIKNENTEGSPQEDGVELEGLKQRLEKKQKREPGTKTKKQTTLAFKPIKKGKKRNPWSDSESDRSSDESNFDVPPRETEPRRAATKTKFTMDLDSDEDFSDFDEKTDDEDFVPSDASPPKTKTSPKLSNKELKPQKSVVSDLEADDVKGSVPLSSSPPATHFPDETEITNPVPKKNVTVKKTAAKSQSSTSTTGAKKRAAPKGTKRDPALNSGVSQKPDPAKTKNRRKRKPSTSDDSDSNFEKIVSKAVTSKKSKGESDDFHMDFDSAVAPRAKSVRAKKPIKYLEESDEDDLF
In short: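 Eukaryotic Topo II decatenation of kDNA (0.1 μg) in Tris-HCl 50 mM pH 8.0, NaCl 150 mM, MgCl2 10 mM, DTT 0.5 mM, ATP 2 mM with compound at 1–25 μM final, 30 min at 37 °C; stopped with sarkosyl buffer; products resolved on 1% agarose with ethidium bromide.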

[24] = Chemical stability of the compound in pH 8, reaction buffer containing Tris-HCl, NaCl, MgCl2, dithiothreitol and ATP; type: physicochemical
In short: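 Compound held in Topo II reaction buffer (Tris-HCl 50 mM pH 8.0, NaCl 150 mM, MgCl2 10 mM, DTT 0.5 mM, ATP 2 mM) without enzyme; hydrolysis followed by HPLC.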

[25] = Half life in fetal bovine serum at 1 mM by HPLC analysis; type: ADME, cell-free, Bos taurus; settings: cattle
In short: (§2)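 Compound (50 μL of 1 mM DMSO stock) incubated in 1 mL of 100% FBS or PBS pH 7.0 at 37 °C with shaking; aliquots taken from 10 min to 96 h, diluted with water, analysed by HPLC at 490 nm; peak areas give % remaining and % released Dox.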

[26] = Half life in PBS at 1 mM by HPLC analysis; type: physicochemical; in short: as §2
CCRF-CEM [27] = assay: Drug metabolism in human CCRF-CEM cells assessed as doxorubicin formation at 1 uM by HPLC analysis; type: ADME, cell-based; settings: TDE = time-dependent effect
In short: (§3)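 CCRF-CEM cells grown in serum-free RPMI, exposed to 1 μM compound 4 h at 37 °C, then moved to drug-free serum-free RPMI for set times; pellets washed with ice-cold PBS, extracted with methanol/chloroform/isopropanol (4:3:1), filtered; parent and released Dox quantified by HPLC at 490 nm.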

[28] = Drug metabolism in human CCRF-CEM cells assessed as compound hydrolysis at 1 uM after 12 hrs by HPLC analysis; type: ADME, cell-based; settings: read-out: Drug metabolism; in short: as §3
[29] = Drug metabolism in human CCRF-CEM cells assessed as compound hydrolysis at 1 uM after 48 hrs by HPLC analysis; type: ADME, cell-based; settings: read-out: Drug metabolism; in short: as §3
SK-OV-3 [30] = assay: Cytotoxicity against human SKOV3 cells at > = 100 nM after 72 hrs by MTT assay; type: functional, cell-based; in short: as §1
Serum = assay: Binding affinity to serum proteins in fetal bovine serum at 1 mM; type: ADME, cell-free, Bos taurus; settings: cattle, 1000 µM
[31] = Drug metabolism in fetal bovine serum assessed as compound hydrolysis at 1 uM after 12 hrs by HPLC analysis
[32] = Drug metabolism in fetal bovine serum assessed as compound hydrolysis at 1 uM after 48 hrs by HPLC analysis

IC50 (CCRF-CEM [16]) | SMILES | inhibition at 1 µM (CCRF-CEM [1]) | inhibition at 1 µM (HT-29 [2]) | inhibition at 1 µM (MDA-MB-468 [3]) | inhibition at 1 µM (MDA-MB-361 [4]) | inhibition at 1 µM (SK-OV-3 [5]) | inhibition (CCRF-CEM [6]) | inhibition (HT-29 [7]) | inhibition (MDA-MB-468 [8]) | inhibition (MDA-MB-361 [9]) | inhibition (SK-OV-3 [10]) | growth inhibition (GI) (CCRF-CEM [11]) | growth inhibition (GI) (HT-29 [12]) | growth inhibition (GI) (MDA-MB-468 [13]) | growth inhibition (GI) (MDA-MB-361 [14]) | growth inhibition (GI) (SK-OV-3 [15]) | further results
75 nM | CCCCCCCCCCNC(=O)CCC(=O)OCC(=O)[C@]1(O)Cc2c(O)c3c(c(O)c2[C@@H](O[C@H]2C[C@H](N)[C@H](O)[C@H](C)O2)C1)C(=O)c1c(OC)cccc1C3=O | 69% | 60% | 49% | 66% | 54% | tde | tde | tde | tde | tde | Active | Active | Active | Active | Active | 
75 nM | COc1cccc2c1C(=O)c1c(O)c3c(c(O)c1C2=O)C[C@@](O)(C(=O)COC(=O)CCC(=O)O)C[C@@H]3O[C@H]1C[C@H](N)[C@H](O)[C@H](C)O1 | 69% | 60% | 49% | 66% | 54% | tde | tde | tde | tde | tde | Active | Active | Active | Active | Active | 
75 nM | CCCCCCCCCCCCCCOC(=O)CCC(=O)OCC(=O)[C@]1(O)Cc2c(O)c3c(c(O)c2[C@@H](O[C@H]2C[C@H](N)[C@H](O)[C@H](C)O2)C1)C(=O)c1c(OC)cccc1C3=O | 69% | 60% | 49% | 66% | 54% | tde | tde | tde | tde | tde | Active | Active | Active | Active | Active | 
77 nM | CCCCCCCCCCCCCCNC(=O)CCC(=O)OCC(=O)[C@]1(O)Cc2c(O)c3c(c(O)c2[C@@H](O[C@H]2C[C@H](N)[C@H](O)[C@H](C)O2)C1)C(=O)c1c(OC)cccc1C3=O | 69% | 60% | 49% | 66% | 54% | tde | tde | tde | tde | tde | Active | Active | Active | Active | Active | inhibition at 1 µM (MDA-MB-468 [17]): 70.2%; fold change (FC) (SK-OV-3 [18]): 3; Drug uptake [19]: Active; Drug uptake [20]: Active; Activity (SK-OV-3 [21]): 67.1%; fold change (FC) (SK-OV-3 [22]): 1.4; inhibition [23]: Active; Stability [24]: Stable; half-life at 1000 µM [25]: 8.3 h; half-life at 1000 µM [26]: 19.3 h; Drug metabolism (CCRF-CEM [27]): tde; metabolised at 12 h, 1 µM [28]: > 75%; metabolised at 48 h, 1 µM [29]: 98%; Activity (SK-OV-3 [30]): Active; PB (Serum): Not Active; metabolised at 12 h, 1 µM [31]: 20%; metabolised at 48 h, 1 µM [32]: 30%
